Laboratory results as given in paper PMC5903260 (British Journal of Clinical Pharmacology, 2018).
Where two headings read alike, the source gives them in different places.

Experiments:
[1] = assay type: in vivo, human; conditions: for measured plasma concentrations of metabolites: all samples after regorafenib eye drops, below LLOQ (2 μg l^−1); for Cmax: C max
In short: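 Plasma was sampled from predose to 7 days after a single dose, or to 14 days after the last of 14 days' dosing, with dense early time points. Parent and metabolites M-2 and M-5 were measured by validated LC-MS/MS; LLOQ was 0.1 µg l⁻¹ for parent and 2 µg l⁻¹ for metabolites. AUC over dosing intervals, AUC₀₋tlast, Cav, Cmax, Cmin, t1/2 and accumulation ratios were derived, with log-normal ANOVA for dose proportionality.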

[2] = Subject rating of treatment; assay type: in vivo, human; conditions: numerical rating scale 0 (none) to 10 (very severe); comparable with placebo
[3] = Safety, tolerability and functional ocular assessments in healthy volunteers; assay type: in vivo, human
In short: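 Randomized, double-masked, placebo-controlled ascending-dose design: four cohorts of 12 healthy men (9 active, 3 placebo). Drops of 30 mg ml⁻¹ (25 μl) were given to the left eye as 0.75 mg once, or 0.75 mg bid or tid for 14 days, or 1.5 mg tid for 3 days then both eyes to 14 days. Ocular symptoms were scored 5 min post-dose on a four-point scale. Visual acuity was tested at 4 m per ETDRS protocol.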

[4] = cited from earlier work
[5] = all regorafenib cohorts pooled (n = 36)

With CNC(=O)c1cc(Oc2ccc(NC(=O)Nc3ccc(Cl)c(C(F)(F)F)c3)c(F)c2)cc[n+]1[O-] [M‐2] the “measured plasma concentrations of metabolites” value [1] was under 2 µg/L.

With NC(=O)c1cc(Oc2ccc(NC(=O)Nc3ccc(Cl)c(C(F)(F)F)c3)c(F)c2)cc[n+]1[O-] [M‐5] the “measured plasma concentrations of metabolites” value [1] was under 2 µg/L.

For CNC(=O)c1cc(Oc2ccc(NC(=O)Nc3ccc(Cl)c(C(F)(F)F)c3)c(F)c2)ccn1 [Regorafenib], the “pain and discomfort ratings” value [2] was “mostly 0”, the “C av0–8” value ([1]; first dose, Cohort 1, 0.75 mg single dose, plasma, geometric mean/%CV (range)) was 0.0377 ng/mL and the “C av0–8” value ([1]; first dose, Cohort 3, 0.75 mg tid (2.25 mg day^−1), plasma, geometric mean/%CV (range)) was 0.0352 ng/mL. The “C av0–8” value ([1]; first dose, Cohort 4, 1.5 mg tid (9.0 mg day^−1), plasma, geometric mean/%CV (range)) was 0.0564 ng/mL, the Tmax ([1]; human, plasma, topical, tmax,md (time to reach maximum plasma concentration following multiple drug administration), individual subjects, after the last dose) was 0 to 12 h and the “Cav0–12md (average concentration over the 12h dosing interval)” value ([1]; last dose, 0.75 mg bid (Cohort 2)) was 3.39 ng/mL. For the same compound, the “C av0–8,md” value ([1]; last dose, Cohort 3, 0.75 mg tid (2.25 mg day^−1), geometric mean/%CV (range)) was 4.01 ng/mL, the “C av0–8,md” value ([1]; last dose, Cohort 4, 1.5 mg tid (9.0 mg day^−1), geometric mean/%CV (range)) was 12.2 ng/mL and the AUC ([1]; male, human, plasma, topical, 0.75 mg) was 40.7 ng·h/mL. For the same compound, the AUC(0-t) ([1]; male, human, plasma, topical, 0.75 mg, AUC 0–8, first dose, Cohort 2, 0.75 mg bid (1.5 mg day^−1), geometric mean/%CV (range)) was 0.255 ng·h/mL, the AUC(0-t) ([1]; male, human, plasma, topical, 0.75 mg, AUC 0–8, first dose, Cohort 3, 0.75 mg tid (2.25 mg day^−1), geometric mean/%CV (range)) was 0.282 ng·h/mL and the AUC(0-t) ([1]; male, human, plasma, topical, 0.75 mg, AUC0–tlast, Cohort 1, 0.75 mg single dose) was 39.2 ng·h/mL. For the same compound, the Cmax ([1]; male, human, plasma, topical, 0.75 mg, first dose, Cohort 1, 0.75 mg single dose, geometric mean/%CV (range)) was 0.42 ng/mL, the Cmax ([1]; male, human, plasma, topical, 0.75 mg, first dose, Cohort 2, 0.75 mg bid (1.5 mg day^−1), geometric mean/%CV (range)) was 0.234 ng/mL and the Cmax ([1]; male, human, plasma, topical, 0.75 mg, first dose, Cohort 3, 0.75 mg tid (2.25 mg day^−1), geometric mean/%CV (range)) was 0.186 ng/mL. The Tmax ([1]; male, human, plasma, topical, 0.75 mg, t max, first dose, Cohort 1, 0.75 mg single dose, median (range)) was 24 h, the Tmax ([1]; male, human, plasma, topical, 0.75 mg, t max, first dose, Cohort 2, 0.75 mg bid (1.5 mg day^−1), median (range)) was 11.9 h and the Tmax ([1]; male, human, plasma, topical, 0.75 mg, t max, first dose, Cohort 3, 0.75 mg tid (2.25 mg day^−1), median (range)) was 7.92 h. It also gave an AUC(0-t) ([1]; male, human, plasma, topical, 1.5 mg, AUC 0–8, first dose, Cohort 4, 1.5 mg tid (9.0 mg day^−1), geometric mean/%CV (range)) of 0.451 ng·h/mL, a Cmax ([1]; male, human, plasma, topical, 1.5 mg, first dose, Cohort 4, 1.5 mg tid (9.0 mg day^−1), geometric mean/%CV (range)) of 0.302 ng/mL and a Tmax ([1]; male, human, plasma, topical, 1.5 mg, t max, first dose, Cohort 4, 1.5 mg tid (9.0 mg day^−1), median (range)) of 8 h. For the same compound, the “day when steady state was reached” value ([1]; multiple-dose regimens, plasma concentrations) was 7 days, the “safety and tolerability over the dose range” value ([3]; 0.75 mg single dose to 1.5 mg tid both eyes (9 mg day^−1), 30 mg ml^−1, 14 days) was “safe and well tolerated” and the “eyelid redness and oedema, conjunctival hyperaemia and oedema” value ([3]; across all regorafenib cohorts) was “mild and comparable with the effects of placebo”. The “subjects with a burning sensation” value [3, 5] was 25%, the “subjects with a foreign body sensation” value [3, 5] was 17% and the “subjects with a transient reduction in visual acuity” value [3, 5] was 31%. For the same compound, the “subjects with blurred vision after solicited questioning” value [3, 5] was 97%, the “subjects with increased lacrimation” value [3, 5] was 8% and the subjects with itching [3, 5] was 17%. For the same compound, the “subjects with lid oedema” value [3, 5] was 8%, the “subjects with ocular/conjunctival redness” value [3, 5] was 19% and the “effect on electrocardiographic parameters” value ([3]; healthy volunteers, eye drops) was “No effect”. The “apparent terminal elimination t1/2 after oral administration” value [4] was 20 to 30 h.
